ChEMBL document CHEMBL4028848, “Discovery of N-{4-[5-(4-Fluorophenyl)-3-methyl-2-methylsulfanyl-3H-imidazol-4-yl]-pyridin-2-yl}-acetamide (CBS-3595), a Dual p38α MAPK/PDE-4 Inhibitor with Activity against TNFα-Related Diseases” (J Med Chem, 2017)
Values belong to the compound of their own block, whether it stands above or below them. The source made the active and inactive calls. The calls are words filed in the database; no cut-off is given here.

Experiments:
[1] = target: Mitogen-activated protein kinase 12 (Homo sapiens) (UniProt P53778); assay: Inhibition of p38MAPK gamma (unknown origin) at 10 uM relative to control
[2] = tested on: Canis familiaris; assay: AUC (0 to t) in Beagle dog assessed as 4-(4-(4-fluorophenyl)-1-methyl-2-(methylsulfinyl)-1H-imidazol-5-yl)pyridin-2-amine level at 40 mg/kg, po by LC-MS/MS analysis; type: ADME, organism-based, Canis lupus familiaris; conditions: in vivo
Procedure, shortened: (§1)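 Toxicokinetics from a maximum-tolerated-dose study in four Beagle dogs given 40 mg/kg orally. Plasma levels of both parent and its predominant metabolite were monitored.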

[3] = target: T1, Mitogen-activated protein kinase 14 (Homo sapiens, UniProt Q16539); assay: Inhibition of p38MAPK alpha (unknown origin) at 10 uM relative to control
[4] = tested on: Liver; assay: Drug level in human liver microsomes treated with CBS-3595 at 10 to 100 uM; type: ADME, microsome
Procedure, shortened: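 Test compound incubated at 10, 30 and 100 μM with liver microsomes from rat, Cynomolgus monkey or human, and metabolites monitored.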

[5] = tested on: Mus musculus; assay: Antiarthritic activity in human TNF transgenic mouse model assessed as reduction in synovitis at 20 to 50 mg/kg/day, po for 10 weeks; type: functional, organism-based
Procedure, shortened: (§2)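 Heterozygous human TNF transgenic mice (8 per group) were dosed orally for ten weeks with 20 or 50 mg/kg/day as a methylcellulose suspension, alongside vehicle and infliximab i.p. controls. Joint swelling and grip strength were scored weekly, and hind paws were examined histologically at the end.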

[6] = tested on: Cynomolgus monkey; assay: Toxicity in cynomolgus monkey assessed as whitish vomiting at 6 to 20 mg/kg, po; type: organism-based, Macaca fascicularis; conditions: in vivo
[7] = AUC (0 to t) in cynomolgus monkey at 20 mg/kg, po measured on day 1 and 27 post dose by LC-MS/MS analysis; type: ADME, organism-based, Macaca fascicularis; conditions: in vivo
Procedure, shortened: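 Within a 4-week oral toxicity study, Cynomolgus monkeys received 6, 12 or 20 mg/kg daily. Blood was sampled from 0.5 to 24 h post dose on days 1 and 27. Tmax, Cmax, T1/2 and AUC0–24 came from individual profiles of parent and metabolite.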

[8] = AUC (0 to t) in Beagle dog at 40 mg/kg, po by LC-MS/MS analysis; type: ADME, organism-based, Canis lupus familiaris; conditions: in vivo; procedure, shortened: as §1
[9] = tested on: Rattus norvegicus; assay: Toxicity in rat assessed as effect on respiratory rate by measuring increase in peak expiratory flow 300 mg/kg, po administered as single dose; type: organism-based; conditions: in vivo
[10] = tested on: Rattus norvegicus; assay: Toxicity in Sprague-Dawley rat assessed as increase in ptyalism at 150 mg/kg, po administered via gavage for daily 28 days followed by 2 weeks off without dosing; type: organism-based; conditions: in vivo
[11] = tested on: Mus musculus; assay: In vivo inhibition of P38 MAPKalpha in BALB/c mouse assessed as decrease in LPS/GalN-stimulated TNFalpha level in plasma at 10 mg/kg, po administered via gavage pretreated for 1 hr followed by LPS/GalN addition measured after 1.5 hrs relative to control; type: functional
Procedure, shortened: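 Male BALB/c mice, n = 6/group, given 3, 10 or 30 mg/kg orally by gavage 1 h before i.p. D-GalN (500 mg/kg) plus LPS (1.5 μg/kg). Blood was taken by cardiac puncture and plasma TNFα measured against a vehicle-only control.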

[12] = target: T1, Mitogen-activated protein kinase 14; assay: Inhibition of MKK6-mediated p38alpha MAPK (unknown origin) phosphorylation up to 10 uM
[13] = Cmax in female Sprague-Dawley rat at 30 mg/kg, po by LC-MS/MS analysis; type: ADME, organism-based; set-up: dose 30 mg/kg, route oral; conditions: in vivo
[14] = AUC (0 to infinity) in female Sprague-Dawley rat at 30 mg/kg, po by LC-MS/MS analysis; type: ADME, organism-based; set-up: dose 30 mg/kg, time infinity, route oral; conditions: in vivo
Procedure, shortened: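 Rats of each sex received a single oral dose of 30 mg/kg. Plasma concentration–time profiles of parent were determined separately for females and males.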

[15] = Drug metabolism in human primary hepatocytes assessed as CBS-3733 formation at 10 to 100 uM; type: ADME, cell-based, Hepatocyte
[16] = Tmax in cynomolgus monkey at 20 mg/kg, po measured on day 1 and 27 post dose by LC-MS/MS analysis; type: ADME, organism-based, Macaca fascicularis; conditions: in vivo
[17] = tested on: Rattus norvegicus; assay: Toxicity in Sprague-Dawley rat assessed as increase in piloerection at 150 mg/kg, po administered via gavage for daily 28 days followed by 2 weeks off without dosing; type: organism-based; conditions: in vivo
[18] = Toxicity in cynomolgus monkey for 28 days; set-up: species or system Macaca fascicularis; conditions: in vivo
Procedure, shortened: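 Cynomolgus monkeys, 32 in total, 3–5 per group. Dosed for 28 days with vehicle or 6, 12 or 20 mg/kg; the high dose was raised to 25 mg/kg/day after 1 week. Two males and two females from the control and high-dose groups were followed through a further 2-week treatment-free period. Deaths and clinical signs recorded.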

[19] = tested on: Rattus norvegicus; assay: In vivo inhibition of P38 MAPKalpha in Sprague-Dawley rat assessed as decrease in LPS-stimulated TNFalpha level in serum at 3 mg/kg, po pretreated for 1 hr followed by LPS addition measured after 2 hrs relative to control; type: functional
[20] = Drug uptake in LPS-stimulated female Lewis rat serum at 10 mg/kg, po pretreated for 5 hrs followed by LPS addition measured after 1.5 hrs post dose; type: ADME, organism-based; conditions: read-out: Drug uptake
Procedure, shortened: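 Female Lewis rats, n = 8/group, dosed orally at 10 mg/kg at 1, 3 or 5 h before LPS challenge. Serum aliquots taken 1.5 h after LPS were used to measure drug concentration.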

[21] = Drug metabolism in human urine assessed as 4-(4-(4-fluorophenyl)-1-methyl-2-(methylsulfinyl)-1H-imidazol-5-yl)pyridin-2-amine formation at 10 to 50 mg, po administered as single dose after 36 hrs; type: ADME, organism-based; conditions: in vivo
Procedure, shortened: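 Healthy subjects, single oral dose. Urine collected at 0–6, 6–12, 12–24 and 24–36 h post dose and analysed for parent and metabolite. Excreted amount expressed relative to administered dose.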

[22] = tested on: Mus musculus; assay: Antiarthritic activity in human TNF transgenic mouse model assessed as reduction in paw swelling at 20 to 50 mg/kg/day, po for 10 weeks; type: functional, organism-based; procedure, shortened: as §2
[23] = tested on: Lymphocyte; assay: Clastogenicity in human lymphocytes in absence of S9 fraction by microneucleus test; type: toxicity, cell-based
Procedure, shortened: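 Cytogenetic clastogenicity assay in cultured human lymphocytes, run with and without S9 mix.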

[24] = target: CDK3/Cyclin E (Homo sapiens) (UniProt P24864+Q00526); assay: Inhibition of CDK3/cyclinE (unknown origin) at 10 uM relative to control; type: protein-complex assay
[25] = organism: Homo sapiens; assay: Inhibition of p70S6K (unknown origin) at 10 uM relative to control
[26] = target: Mitogen-activated protein kinase 10 (Homo sapiens) (UniProt P53779); assay: Inhibition of JNK3 (unknown origin) at 10 uM relative to control
[27] = Drug metabolism in human primary hepatocytes assessed as CBS-3728 formation at 10 to 100 uM; type: ADME, cell-based, Hepatocyte
[28] = Drug metabolism in human primary hepatocytes assessed as CBS-3846 formation at 10 to 100 uM; type: ADME, cell-based, Hepatocyte
[29] = tested on: Salmonella typhimurium; assay: Genotoxicity in Salmonella typhimurium in absence of S9 fraction by Ames test; type: toxicity; conditions: salmonella enterica subsp. enterica serovar typhimurium
Procedure, shortened: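 Bacterial reverse mutation (Ames) test in S. typhimurium and E. coli strains, run with and without S9 mix.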

[30] = target: Dual specificity mitogen-activated protein kinase kinase 7 (Homo sapiens) (UniProt O14733); assay: Inhibition of MKK7beta (unknown origin) at 10 uM relative to control
[31] = tested on: Mus musculus; assay: Antiarthritic activity in human TNF transgenic mouse model assessed as reduction in bone erosion at 20 to 50 mg/kg/day, po for 10 weeks; type: functional, organism-based; procedure, shortened: as §2

T1 sequence (Q16539 whole entry): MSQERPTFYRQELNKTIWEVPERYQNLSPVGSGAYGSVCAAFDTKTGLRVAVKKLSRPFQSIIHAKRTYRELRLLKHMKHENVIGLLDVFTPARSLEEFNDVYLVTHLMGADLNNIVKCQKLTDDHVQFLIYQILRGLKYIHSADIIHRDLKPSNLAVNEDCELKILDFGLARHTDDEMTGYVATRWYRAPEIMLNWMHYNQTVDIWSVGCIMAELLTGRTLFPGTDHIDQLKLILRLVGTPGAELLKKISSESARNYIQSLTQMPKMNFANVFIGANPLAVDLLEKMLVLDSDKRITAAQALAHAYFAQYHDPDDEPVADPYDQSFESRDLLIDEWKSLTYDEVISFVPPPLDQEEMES
Dual specificity mitogen-activated protein kinase kinase 7 (Homo sapiens), sequence (O14733 whole entry): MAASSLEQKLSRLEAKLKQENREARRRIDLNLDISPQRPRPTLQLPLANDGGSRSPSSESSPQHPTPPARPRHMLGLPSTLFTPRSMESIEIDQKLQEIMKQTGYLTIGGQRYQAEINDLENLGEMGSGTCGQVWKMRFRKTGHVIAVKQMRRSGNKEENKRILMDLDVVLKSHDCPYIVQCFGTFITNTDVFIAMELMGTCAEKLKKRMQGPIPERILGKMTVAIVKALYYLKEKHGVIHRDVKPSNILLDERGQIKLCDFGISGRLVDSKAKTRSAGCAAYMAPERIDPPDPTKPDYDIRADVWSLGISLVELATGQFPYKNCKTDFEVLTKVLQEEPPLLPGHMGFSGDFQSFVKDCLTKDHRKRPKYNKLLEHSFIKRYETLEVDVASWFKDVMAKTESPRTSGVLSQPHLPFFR
Mitogen-activated protein kinase 12 (Homo sapiens), sequence (P53778 whole entry): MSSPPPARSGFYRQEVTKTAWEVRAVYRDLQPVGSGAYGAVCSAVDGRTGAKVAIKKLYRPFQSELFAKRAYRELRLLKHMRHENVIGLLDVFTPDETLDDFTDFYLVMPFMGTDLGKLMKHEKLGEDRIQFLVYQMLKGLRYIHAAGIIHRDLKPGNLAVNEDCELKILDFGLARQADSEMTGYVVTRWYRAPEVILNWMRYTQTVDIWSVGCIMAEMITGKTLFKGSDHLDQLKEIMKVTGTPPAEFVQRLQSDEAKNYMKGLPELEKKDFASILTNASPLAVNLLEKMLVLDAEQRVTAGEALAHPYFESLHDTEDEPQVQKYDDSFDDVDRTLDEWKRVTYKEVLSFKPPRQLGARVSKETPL
Mitogen-activated protein kinase 10 (Homo sapiens), sequence (P53779 whole entry): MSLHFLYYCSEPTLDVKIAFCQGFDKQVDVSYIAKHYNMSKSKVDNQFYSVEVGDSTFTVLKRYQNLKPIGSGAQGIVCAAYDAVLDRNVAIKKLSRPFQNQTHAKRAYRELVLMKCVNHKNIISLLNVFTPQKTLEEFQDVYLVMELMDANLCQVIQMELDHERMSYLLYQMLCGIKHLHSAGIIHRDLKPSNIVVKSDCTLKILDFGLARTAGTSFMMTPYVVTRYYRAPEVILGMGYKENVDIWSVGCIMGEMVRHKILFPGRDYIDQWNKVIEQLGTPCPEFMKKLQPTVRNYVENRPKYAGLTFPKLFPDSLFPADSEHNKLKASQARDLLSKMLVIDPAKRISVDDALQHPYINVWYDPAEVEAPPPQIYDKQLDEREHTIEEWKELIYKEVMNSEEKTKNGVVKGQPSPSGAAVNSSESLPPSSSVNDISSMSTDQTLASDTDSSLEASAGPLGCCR
CDK3/Cyclin E (Homo sapiens), sequence (P24864 whole entry, looked up): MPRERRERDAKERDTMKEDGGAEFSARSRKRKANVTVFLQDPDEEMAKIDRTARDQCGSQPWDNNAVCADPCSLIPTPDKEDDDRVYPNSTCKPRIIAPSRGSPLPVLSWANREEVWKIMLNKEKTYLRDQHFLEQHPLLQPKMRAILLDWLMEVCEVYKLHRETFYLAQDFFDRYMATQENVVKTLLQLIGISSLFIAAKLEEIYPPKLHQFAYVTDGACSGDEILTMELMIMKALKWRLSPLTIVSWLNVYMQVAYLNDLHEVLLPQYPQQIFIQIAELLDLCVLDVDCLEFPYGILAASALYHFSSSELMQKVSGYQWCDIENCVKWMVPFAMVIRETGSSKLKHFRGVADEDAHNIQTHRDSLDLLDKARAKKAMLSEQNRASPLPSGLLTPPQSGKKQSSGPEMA
CDK3/Cyclin E (Homo sapiens), sequence (Q00526 whole entry, looked up): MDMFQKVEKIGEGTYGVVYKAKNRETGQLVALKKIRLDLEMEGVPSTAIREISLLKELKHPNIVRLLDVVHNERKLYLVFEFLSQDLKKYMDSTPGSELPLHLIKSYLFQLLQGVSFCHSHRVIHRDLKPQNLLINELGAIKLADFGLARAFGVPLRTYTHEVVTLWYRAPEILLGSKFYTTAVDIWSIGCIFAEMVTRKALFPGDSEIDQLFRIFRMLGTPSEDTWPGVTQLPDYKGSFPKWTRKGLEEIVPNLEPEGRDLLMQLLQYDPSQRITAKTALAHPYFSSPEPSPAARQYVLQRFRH

inhibition [1]: inactive | AUCt [2]: 86.5 µM·h | inhibition [3]: inactive | Drug metabolism [4]: Metabolite_Detected
SMILES: Cn1c([S+](C)[O-])nc(-c2ccc(F)cc2)c1-c1ccnc(N)c1 (configuration not stated)

SMILES: CC(=O)Nc1cc(-c2c(-c3ccc(F)cc3)nc([S+](C)[O-])n2C)ccn1 (configuration not stated)
Activity [5]: Active | Activity [6]: Toxic | AUC(0-t) [7]: 79.6 µM·h | AUC(0-t) [8]: 93.4 µM·h | Activity [9]: Toxic | Activity [10]: Toxic | inhibition in vivo at 10 mg/kg [11]: 84% | inhibition [12]: inactive | Cmax [13]: 4.8 µM | AUC(0-inf) [14]: 40.9 µM·h | Drug metabolism [15]: Metabolite_Detected | Tmax [16]: 4 h | Activity [17]: Toxic | MTD at 672 h [18]: 20 mg/kg | NOAEL at 672 h [18]: > 25 mg/kg | inhibition in vivo at 3 mg/kg [19]: 88% | concentration at 1.5 h [20]: 871 ng/mL | Drug excretion [21]: 6 %ID | Activity [22]: Active | Activity [23]: Non-Toxic | inhibition [24]: 55% | inhibition [25]: 32% | inhibition [26]: 76% | Drug metabolism [27]: Metabolite_Detected | Drug metabolism [28]: Metabolite_Detected | Activity [29]: Non-Toxic | inhibition [30]: 101% | Activity [31]: Active
